Source: article PMC6344890 (Journal of medicinal chemistry, 2018)
Blank lines part the entries; values can stand above or below the compound they belong to.

Experiments:
PC12 cells [1] = assay: Oxygen glucose deprivation; format: cell-based; settings: PC12-OGD primary assay, 1, 10, 25 μM
In short: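 PC12 cells (passage 12–14, undifferentiated) were plated overnight in serum-containing DMEM/F12. They were deprived of glucose and oxygen for 1.5 h (glucose-free HBSS, argon, 37 °C). The medium was then replaced with growth medium containing test compound (1, 10, 25 µM) or DMSO for 24 h. MTT (0.5 mg/mL) was added for 4 h and dissolved in DMSO, with absorbance read at 540 nm. Viability is % change versus vehicle control; mean ± SEM, n = 3, triplicate experiments; ANOVA with Dunnett's test.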

PC12 cells [2] = assay: OGD neuroprotection concentration response, PrestoBlue; format: cell-based; settings: 50 μM, OGD-exposed PC12 cells
In short: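 Undifferentiated PC12 cells (passage 12–14) were plated overnight in DMEM/F12 with 5% FBS and 5% HS. They were given 1.5 h OGD in glucose-free HBSS under argon at 37 °C. Fresh growth medium with test compound (0.1, 1, 5, 10, 25, 50 µM) or DMSO followed, for 24 h at 37 °C. PrestoBlue (10%) was added for 30 min, and fluorescence was read at 560/590 nm. Results are % change versus vehicle control; non-OGD plates were included.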

sGC signaling = assay: PC12-OGD assay with co-incubation of the sGC inhibitor ODQ, MTT readout; format: cell-based; settings: ODQ 10 μM
In short: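 This was the PC12 OGD protocol (90 min glucose-free HBSS under argon at 37 °C, then 24 h in growth medium with test compound), with ODQ (10 µM) co-incubated. Viability was read by MTT (0.5 mg/mL, 4 h, DMSO-solubilised, 540 nm) relative to vehicle control. Mean ± SEM, n = 3, duplicate experiments; one-way ANOVA with Dunnett's test.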

[3] = test system: GABAA, serotonin receptors, dopamine receptors, and muscarinic and nicotinic acetylcholine receptors; assay: Psychoactive Drug Screening Program radioligand binding panel; settings: PDSP, Supplementary Table 2
hERG = hERG (Homo sapiens, UniProt Q12809); assay: Psychoactive Drug Screening Program hERG binding; settings: PDSP
[4] = Reactivity analysis with N-acetyl cysteine, HPLC-PDA; format: physicochemical; settings: 250 μM compound, N-acetyl cysteine 5 mM, PBS 50 mM pH 7.4, 37 °C, 2 and 12 h
In short: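 Test compound (250 µM) or N-ethylmaleimide (250 µM) was incubated with or without N-acetylcysteine (5 mM) in 50 mM PBS, pH 7.4, at 37 °C. Aliquots were taken at 2 and 12 h and analysed by HPLC-PDA. Peak areas at each analyte's UV λmax gave the relative abundance of remaining starting material.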

PC12 cells [5] = assay: NO production as NO2− in the primary assay; format: cell-based
PC12 cells [6] = assay: LC-MS/MS study of cell permeability; format: in vitro ADME; settings: 25 μM, 24 h, control and OGD-treated PC12 cells
In short: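 PC12 cells (1×10^6) were given 1.5 h OGD under argon at 37 °C, or kept without OGD on a control plate. They were then exposed to 25 µM test compound or vehicle for 24 h. Medium was collected, and cytosol was taken by lysis in HEPES/NP-40 buffer for 15 min at 0 °C and centrifuged. Samples were diluted in 2% formic acid and spiked with an analogue internal standard. Analysis was positive-ESI UPLC-MS/MS, with MRM peak areas normalised to the internal standard.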

[7] = format: in vivo; settings: 20 mg/kg ip or po, mice
CREB phosphorylation = assay: pCREB:tCREB ratio in forebrain by ELISA; format: in vivo, mice; settings: 5a alone 20 mg/kg ip or po, 1, 2 or 12 h
delta opioid receptor = delta opioid receptor (Homo sapiens, UniProt P41143); assay: Psychoactive Drug Screening Program binding, delta opioid receptor; settings: PDSP
[8] = test system: benzodiazepine (BZP) rat brain site; assay: Psychoactive Drug Screening Program binding, benzodiazepine; settings: PDSP
male C57BL/6 mice = assay: Step-through passive avoidance; format: in vivo; settings: scopolamine 1 mg/kg ip 30 min prior to training alone (negative control); vehicle-treated 270 ± 29 s; mean ± SEM

Sequence of delta opioid receptor (P41143 whole entry): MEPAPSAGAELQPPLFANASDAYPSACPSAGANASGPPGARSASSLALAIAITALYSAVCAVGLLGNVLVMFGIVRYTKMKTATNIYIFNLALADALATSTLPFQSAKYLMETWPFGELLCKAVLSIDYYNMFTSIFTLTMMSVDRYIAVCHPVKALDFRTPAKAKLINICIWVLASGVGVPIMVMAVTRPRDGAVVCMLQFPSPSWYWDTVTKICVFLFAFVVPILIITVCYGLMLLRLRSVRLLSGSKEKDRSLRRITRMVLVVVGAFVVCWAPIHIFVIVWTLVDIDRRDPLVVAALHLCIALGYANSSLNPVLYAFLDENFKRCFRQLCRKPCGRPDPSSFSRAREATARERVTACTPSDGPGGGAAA
Sequence of hERG (Q12809 whole entry): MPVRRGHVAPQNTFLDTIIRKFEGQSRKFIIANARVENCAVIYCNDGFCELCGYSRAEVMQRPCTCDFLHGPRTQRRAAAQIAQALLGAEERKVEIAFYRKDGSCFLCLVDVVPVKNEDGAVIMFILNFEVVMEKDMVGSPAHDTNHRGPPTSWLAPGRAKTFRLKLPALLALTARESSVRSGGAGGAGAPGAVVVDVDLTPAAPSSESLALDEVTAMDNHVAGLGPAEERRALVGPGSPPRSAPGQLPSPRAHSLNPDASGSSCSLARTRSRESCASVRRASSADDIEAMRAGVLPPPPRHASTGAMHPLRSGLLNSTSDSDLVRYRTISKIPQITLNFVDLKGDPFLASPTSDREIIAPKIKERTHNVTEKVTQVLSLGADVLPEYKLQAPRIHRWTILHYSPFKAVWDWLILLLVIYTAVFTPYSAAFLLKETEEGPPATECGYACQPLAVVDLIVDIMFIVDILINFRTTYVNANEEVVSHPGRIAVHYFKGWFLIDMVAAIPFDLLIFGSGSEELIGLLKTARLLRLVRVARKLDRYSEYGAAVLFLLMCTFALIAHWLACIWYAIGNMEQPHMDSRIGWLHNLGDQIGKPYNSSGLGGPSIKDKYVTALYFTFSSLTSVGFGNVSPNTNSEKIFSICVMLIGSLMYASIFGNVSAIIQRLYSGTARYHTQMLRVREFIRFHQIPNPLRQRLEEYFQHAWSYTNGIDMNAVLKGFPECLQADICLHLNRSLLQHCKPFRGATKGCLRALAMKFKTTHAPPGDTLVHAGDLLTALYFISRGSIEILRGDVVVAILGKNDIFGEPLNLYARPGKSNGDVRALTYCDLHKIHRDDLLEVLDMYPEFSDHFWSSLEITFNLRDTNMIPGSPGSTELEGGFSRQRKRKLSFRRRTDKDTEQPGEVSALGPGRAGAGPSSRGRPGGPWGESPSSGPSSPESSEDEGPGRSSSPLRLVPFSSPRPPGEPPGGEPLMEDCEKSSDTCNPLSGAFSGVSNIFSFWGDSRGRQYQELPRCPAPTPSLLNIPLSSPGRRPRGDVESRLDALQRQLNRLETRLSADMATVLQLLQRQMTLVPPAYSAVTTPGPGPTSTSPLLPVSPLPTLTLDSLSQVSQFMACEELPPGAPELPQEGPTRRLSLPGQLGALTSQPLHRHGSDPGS

SMILES: CC1CCN(Cc2no[n+]([O-])c2-c2ccc(Br)cc2)CC1 [Furoxan 5c, 3-(4-Bromophenyl)-4-((4-methylpiperdin-1-yl)methyl)-1,2,5-oxadiazole 2-Oxide]
- neuroprotection (in words) (PC12 cells [1]): noticeable neuroprotective activity

SMILES: CC1CCN(Cc2no[n+]([O-])c2-c2ccc(OC(F)F)cc2)CC1 [Furoxan 5d, 3-(4-(Difluoromethoxy)phenyl)-4-((4-methylpiperidin-1-yl)-methyl)-1,2,5-oxadiazole 2-Oxide]
- neuroprotection (in words) (PC12 cells [1]): noticeable neuroprotective activity

SMILES: CCN1C(=O)C=CC1=O [NEM, N-ethylmaleimide, reference compound]
- reactivity with excess thiol [4]: complete reaction

SMILES: CN1[C@@H]2C[C@@H](OC(=O)[C@H](CO)c3ccccc3)C[C@H]1[C@@H]1O[C@@H]12 [Scopolamine]
- latency to enter the dark compartment 24 h after training (male C57BL/6 mice): 63.5 ± 30 s

The next lines start with results.

- reactivity with excess thiol [4]: negligible reactivity
- distribution between media (supernatant) and cytosol (PC12 cells [6]): found in greatest amounts in the cytosol
- presence in forebrain and plasma after 12 h [7]: detectable levels after 12 h
SMILES: CC1CCN(Cc2no[n+]([O-])c2-c2ccc(F)cc2)CC1 [Furoxan 5a, 3-(4-Fluorophenyl)-4-((4-methylpiperidin-1-yl)methyl)-1,2,5-oxadiaozle 2-Oxide]
- neuroprotection (in words) (PC12 cells [1]): noticeable neuroprotective activity
- toxicity at the highest concentration tested (PC12 cells [2]): no toxicity was observed
- neuroprotective effects on co-incubation with ODQ (sGC signaling): completely blocked
- interference with radioligand binding, receptor panel [3]: does not interfere with binding of any radioligands for all receptors screened
- hERG binding (hERG): No hERG binding was observed
- NO production in the form of NO2− (PC12 cells [5]): negligible NO production
- effect on pCREB (pCREB:tCREB ratio), forebrain (CREB phosphorylation): no effect on pCREB was observed

- inhibition of binding at the delta opioid receptor (delta opioid receptor): significantly inhibited binding
- inhibition of binding at the benzodiazepine (BZP) rat brain site [8]: significantly inhibited binding
- distribution between media (supernatant) and cytosol (PC12 cells [6]): found in greatest amounts in the cytosol
SMILES: [2H]C1([2H])CC(C)CC([2H])([2H])N1Cc1no[n+]([O-])c1-c1ccc(F)cc1 [Furoxan 7a, 3-(4-Fluorophenyl)-4-((4-methylpiperidin-1-yl-2,2,6,6-d4)methyl)-1,2,5-oxadiazole 2-Oxide]
- neuroprotection (in words) (PC12 cells [1]): no neuroprotective effects
